Experimental data taken from ChEMBL document CHEMBL2331406, “In vitro activity of scorpiand-like azamacrocycle derivatives in promastigotes and intracellular amastigotes of Leishmania infantum and Leishmania braziliensis” (Eur J Med Chem, 2013).
Activity calls are given as the source filed them. The calls are words filed in the database; no cut-off is given here.

Columns and labels:
[1] = tested on: J774.2; assay: Cytotoxicity against mouse J774.2 cells after 72 hrs by PI-staining based flow cytometric analysis; type: cell-based; conditions: J774.2, 72 h
In short: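 J774.2 macrophages (ECACC 91051511, female BALB/c mouse tumour) treated 72 h with 100, 50, 25, 10 and 1 of compound. Propidium iodide then fluorescein diacetate each added for 10 min at 28 °C in the dark. Cells pelleted at 400g, washed in PBS and analysed by flow cytometry. Viability % vs control; IC50 by linear regression of Kc values.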

[2] = Selectivity index, ratio of IC50 for mouse J774.2 cells to IC50 for amastigote form of Leishmania braziliensis MHOM/BR/1975/M2904 infected in J774.2 cells; type: toxicity, cell-based; conditions: J774.2 cells, read-out: Ratio IC50
In short: (§1)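 J774.2 macrophages in MEM + 2 mM glutamine + 20% inactivated FCS were infected with stationary-phase promastigotes (10:1) for 24 h at 37 °C, 5% CO2. After washing, compounds were added at […] for 72 h. Amastigote reduction was scored in methanol-fixed, Giemsa-stained preparations; IC50 by regression; triplicates. SI = J774.2 IC50 (72 h flow cytometry)/amastigote IC50; ratio is versus Glucantime SI.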

[3] = Selectivity index, ratio of IC50 for mouse J774.2 cells to IC50 for promastigote form of Leishmania infantum MCAN/ES/2001/UCM-10; type: toxicity; conditions: J774.2 cells, read-out: Ratio IC50
In short: (§2)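 J774.2 toxicity: 72 h at the same concentrations, viability by flow cytometry with propidium iodide/fluorescein diacetate; IC50 by linear regression. SI = macrophage IC50/parasite IC50; ratio is compound SI over Glucantime SI.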

[4] = tested on: Leishmania infantum; assay: Antileishmanial activity against promastigote form of Leishmania infantum MCAN/ES/2001/UCM-10 infected in J774.2 cells assessed as inhibition of number of amastigotes per host cell at IC25 concentration incubated for 12 hrs followed by compound washout measured after 48 hrs by microscopic analysis; type: functional
In short: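 J774.2 cells seeded at 1 × 10^4 cells/well on coverslips and cultured 2 days. Infected with promastigotes at 10:1 with drug at IC25 added immediately, for 12 h at 37 °C in 5% CO2. Parasites and drug washed out, then grown 10 days with washing and fresh medium every 48 h. On methanol-fixed, Giemsa-stained slides, % infected cells and amastigotes per infected cell scored from more than 200 host cells. Three determinations.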

[5] = Inhibition of promastigote form Leishmania braziliensis MHOM/BR/1975/M2904 Fe-SOD by NBT reduction assay; design: species or system Leishmania braziliensis MHOM/BR/75/M2904
In short: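 Promastigotes sonicated in sucrose/Tris-HCl/EDTA buffer, pH 7.8, and centrifuged. Protein precipitating at 35–85% ammonium sulphate desalted into 20 mM potassium phosphate with 1 mM EDTA, pH 7.8. Protein measured by Bradford. Fe-SOD activity read spectrophotometrically as inhibition of NBT reduction by superoxide, with compounds at 0.1–50. IC50 by linear regression of Kc values; three determinations; Newman-Keuls test vs control homogenate.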

[6] = tested on: Leishmania braziliensis; assay: Antileishmanial activity against amastigote form of Leishmania braziliensis MHOM/BR/1975/M2904 infected in J774.2 cells after 72 hrs by haemocytometric analysis; type: functional, cell-based, MHOM/BR/75/M2904; conditions: Leishmania braziliensis, MHOM/BR/75/M2904, J774.2, 72 h
In short: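 J774.2 macrophages grown in MEM with 2 mM glutamine and 20% inactivated FCS at 37 °C in 5% CO2. Infected with stationary-phase promastigotes at 10:1 for 24 h, then washed free of non-phagocytosed parasites. Compounds at 1, 10, 25, 50 and 100 for 72 h. Amastigotes counted on methanol-fixed, Giemsa-stained preparations and % reduction taken vs untreated. IC50 by linear regression of Kc values; three separate determinations.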

[7] = tested on: Leishmania braziliensis; assay: Antileishmanial activity against promastigote form of Leishmania braziliensis MHOM/BR/1975/M2904 assessed as cytoplasmic alterations at IC25 concentration after 96 hrs by MET microscopic analysis; type: functional; conditions: MHOM/BR/75/M2904
In short: (§3)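 Promastigotes at 5 × 10^5 cells/mL in MTL medium with compound at IC25 for 96 h. Ultrastructure examined by transmission electron microscopy against untreated control parasites.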

[8] = Ratio of compound selectivity index to glucantime selectivity index for amastigote form of Leishmania braziliensis MHOM/BR/1975/M2904 infected in J774.2 cells over mouse J774.2 cells; in short: as §1
[9] = tested on: Leishmania braziliensis; assay: Antileishmanial activity against promastigote form of Leishmania braziliensis MHOM/BR/1975/M2904 assessed as change in succinate metabolite production at IC25 concentration after 96 hrs by H1-NMR analysis; type: functional, MHOM/BR/75/M2904
In short: (§4)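 Promastigote cultures, initial 5 × 10^5 cells/mL, given the IC25 of compound; controls left untreated. Incubated 96 h at 28 °C, then centrifuged at 400g for 10 min. Excreted metabolites in the medium identified by 1H NMR spectra and compared with untreated control.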

[10] = Ratio of compound selectivity index to glucantime selectivity index for promastigote form of Leishmania infantum MCAN/ES/2001/UCM-10 over mouse J774.2 cells; in short: as §2
[11] = tested on: Leishmania infantum; assay: Antileishmanial activity against promastigote form of Leishmania infantum MCAN/ES/2001/UCM-10 after 72 hrs by haemocytometric analysis; type: functional, organism-based; conditions: Leishmania infantum, MCAN/ES/2001/UCM-10, 72 h
In short: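 Promastigotes grown at 28 °C in MTL medium with 10% inactivated FCS. Compounds in DMSO (0.1%), diluted in culture medium to 100, 50, 25, 10 and 1. Cells counted at 72 h in a Neubauer haemocytometric chamber. IC50 (50% inhibition) by linear regression of Kc values.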

[12] = Selectivity index, ratio of IC50 for mouse J774.2 cells to IC50 for amastigote form of Leishmania infantum MCAN/ES/2001/UCM-10 infected in J774.2 cells; type: toxicity, cell-based; conditions: J774.2 cells, read-out: Ratio IC50; in short: as §1
[13] = tested on: Leishmania braziliensis; assay: Antileishmanial activity against promastigote form of Leishmania braziliensis MHOM/BR/1975/M2904 assessed as mortality at IC25 concentration after 96 hrs by MET microscopic analysis; type: functional; conditions: MHOM/BR/75/M2904; in short: as §3
[14] = tested on: Leishmania infantum; assay: Antileishmanial activity against promastigote form of Leishmania infantum MCAN/ES/2001/UCM-10 assessed as change in succinate metabolite production at IC25 concentration after 96 hrs by H1-NMR analysis; type: functional; in short: as §4
[15] = tested on: Leishmania braziliensis; assay: Antileishmanial activity against promastigote form of Leishmania braziliensis MHOM/BR/1975/M2904 assessed as ethanol metabolite production at IC25 concentration after 96 hrs by H1-NMR analysis; type: functional, MHOM/BR/75/M2904; in short: as §4
[16] = Ratio of compound selectivity index to glucantime selectivity index for axenic amastigote form of Leishmania infantum MCAN/ES/2001/UCM-10 over mouse J774.2 cells
In short: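 Axenic amastigotes obtained by 3-day promastigote transformation in supplemented M199 + 10% heat-inactivated FCS, pH 5.4, 37 °C. […] Host toxicity: J774.2, 72 h, PI/FDA flow cytometry. SI = macrophage IC50/axenic amastigote IC50; ratio is compound SI over Glucantime SI.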

[17] = tested on: Leishmania infantum; assay: Antileishmanial activity against axenic amastigote form of Leishmania infantum MCAN/ES/2001/UCM-10 after 72 hrs by haemocytometric analysis; type: functional, organism-based; conditions: Leishmania infantum, MCAN/ES/2001/UCM-10, 72 h
In short: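 Axenic amastigotes made by culturing promastigotes 3 days at 37 °C in M199 with 10% heat-inactivated FCS plus organic acids, amino acids, sucrose, bicarbonate, MES, haemin and gentamicin, pH 5.4. Compound effect counted in a Neubauer haemocytometer chamber. IC50 by linear regression of Kc values at 1, 10, 25, 50 and 100.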

Row | IC50 [5] | IC50 [6] | IC50 [11] | IC50 [17] | SMILES | IC50 [1] | selectivity ratio [2] | selectivity ratio [3] | inhibition (INH) [4] | Activity [7] | Ratio [8] | Activity [9] | Ratio [10] | selectivity ratio [12] | Activity [13] | Activity [14] | Activity [15] | Ratio [16]
1 | 9 µM | 10.3 µM | 18.8 µM | 15.9 µM | Cl.c1cncc(CNCCN2CCNCc3cccc(n3)CNCC2)c1 | 468 µM | 45.4 | 24.9 | 77% | Active | 57 | -47% | 31 | 74.3 | Active | -36% | -59% | 59
2 | 16.6 µM | 16.6 µM | 21.7 µM | 28.1 µM | Cl.c1cc2nc(c1)CNCCN(CCNCc1cccc3ccccc13)CCNC2 | 365 µM | 22 | 18.8 | 71% | Active | 27 | 2% | 23 | 21 | Active | -3% | -6% | 26
3 | 15.1 µM | 10 µM | 18.9 µM | 29.2 µM | Br.NCCN1CCNCc2cccc(n2)CNCC1 | 232 µM | 23.2 | 12.2 | – | Active | 29 | 22% | 15 | 9 | Active | – | 6% | 16
4 | 1.3 µM | 10.4 µM | 15.5 µM | 25.4 µM | Cl.c1ccc(CNCCN2CCNCc3cccc(n3)CNCC2)nc1 | 254 µM | 24.4 | 16.4 | 67% | Active | 30 | -78% | 20 | 13 | Active | -59% | -71% | 20
